Sampled rows, rich in hits. Any-hit rate of the full collection: about 2%.
CTSL1 counter = Fasciola hepatica cathepsin L1 inhibitors, primary screen, counter-screen for PFM18AAP inhibitor project, biochemical, QFRET, fluorogenic peptide substrate; recombinant F. hepatica cathepsin L1, Z-Leu-Arg-MCA fluorescence; inhibition, % at 5.96 µM; AID 1906, 2009; 300,000 tested, 0.49% active;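 active means inhibition above the mean of all tested compounds plus 3 SD, set per screening campaign, cut at about 17% in these data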
PAD4 inh = human PAD4 inhibitors, primary screen, biochemical, fluorescence polarization, 1536-well format. recombinant PAD4, RCA probe fluorescence polarization. inhibition, % at 6.36 µM. 330,000 tested, 0.41% active;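 active means percent inhibition above a cutoff equal to the mean of all tested compounds plus 3 SD, cut at about 15% in these data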
Apaf1 inhib = inhibitors of human Apaf-1 apoptosome, primary screen, biochemical, DEVD-Rh110 fluorescence, uHTS. Apoptotic protease-activating factor 1 (Homo sapiens), O14727. reconstituted apoptosome caspase-3 activity. inhibition, % at 20 µM. 330,000 tested, 0.71% active; active means inhibition of at least 40% at 20 µM
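Material: cell-free apoptosome with Apaf-1, procaspase-3 and caspase-9; Buffer or medium: Hepes pH 7.5 with detergent and BSA; Reagent: cytochrome c trigger plus (Z-DEVD)2-Rh110 caspase-3 substrate; Times: compound with Apaf-1, dATP, procaspase-3 30 min, then 50 min reaction, room temperature; Technique: Rh110 fluorescence intensity.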
PP5 primary = PP5 phosphatase inhibitors, primary screen, biochemical, fluorescence; inhibition, % at 6.7 µM; Serine/threonine-protein phosphatase 5 (Homo sapiens), P53041; purified PP5c, OMFP substrate fluorescence; 320,000 tested, 0.18% active; AID 1987, 2009;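 active means inhibition above the campaign's mean inhibition across all tested compounds plus 3 SD, cut at about 9.5% in these data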
UCH37 inh = inhibitors of human UCH37 deubiquitinase, primary screen, biochemical, Ub-AMC cleavage, fluorescence | Ubiquitin carboxyl-terminal hydrolase isozyme L5 (Homo sapiens), Q9Y5K5 | purified proteasome/UCH37 | inhibition, % (concentration not given with the values) | 330,000 tested, 0.33% active | AID 588478, 2011;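 active means mean inhibition over replicate wells above about 20%, limit read from the data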
Target sequence (Q9Y5K5 whole entry, looked up): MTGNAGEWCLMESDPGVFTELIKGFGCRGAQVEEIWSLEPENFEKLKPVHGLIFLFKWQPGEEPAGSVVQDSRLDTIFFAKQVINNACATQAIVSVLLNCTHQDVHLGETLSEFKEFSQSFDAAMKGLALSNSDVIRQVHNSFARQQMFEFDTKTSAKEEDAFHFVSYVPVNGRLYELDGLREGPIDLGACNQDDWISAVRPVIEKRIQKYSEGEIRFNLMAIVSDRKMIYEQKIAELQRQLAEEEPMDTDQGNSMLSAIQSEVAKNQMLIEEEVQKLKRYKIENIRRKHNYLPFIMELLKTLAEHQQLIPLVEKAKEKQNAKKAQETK
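system = Proteasome-associated human UCH37 deubiquitinase | amount = 0.15 nM proteasome as dispensed | medium = pH 7.4 Tris-HCl (50 mM) with ovalbumin, ATP-MgCl2, DTT | incubation = 30 min preincubation with enzyme, 25 min cleavage at room temperature | detection = AMC fluorescence 355/460 nm | read-out basis = percent inhibition | controls = no-proteasome and no-compound wells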
GSTO1 counter = inhibitors of recombinant GSTO1, primary screen, counter-screen for RBBP9 inhibitor project, biochemical, fluorescence polarization; Glutathione S-transferase omega-1 (Homo sapiens), P78417; activity-based probe fluorescence polarization; inhibition, % at 5.96 µM; 300,000 tested, 1.1% active;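 active means inhibition above the campaign mean inhibition plus 3 SD, cut at about 35% in these data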
Target sequence (P78417 whole entry, looked up): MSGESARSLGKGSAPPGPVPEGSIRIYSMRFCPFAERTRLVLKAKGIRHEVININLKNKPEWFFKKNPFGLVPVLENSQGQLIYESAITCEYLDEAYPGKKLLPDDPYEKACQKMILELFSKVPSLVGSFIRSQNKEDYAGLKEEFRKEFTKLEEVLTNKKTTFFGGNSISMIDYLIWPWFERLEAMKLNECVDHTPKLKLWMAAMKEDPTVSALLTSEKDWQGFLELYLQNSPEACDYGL
Hits are given with their value; - = inactive; . = no result given.

SMILES	CTSL1 counter	PAD4 inh	Apaf1 inhib	PP5 primary	UCH37 inh	GSTO1 counter
CC(C)C(=O)Nc1cccc(-c2cn3ccsc3n2)c1	-	-	67	-	-	-
Cc1ccc(-c2c3c(nc4sc(C(N)=O)c(N)c24)CCCC3)o1	37.9	-	-	-	-	-
CCOc1cc(C=NNC(=O)C(C)Sc2ccccn2)ccc1O (configuration not stated)	.	.	.	.	-	.
Cc1cccc2cc(C(c3nnnn3CC3CCCO3)N3CCCc4ccccc43)c(=O)[nH]c12 (configuration not stated)	-	-	-	-	-	-
COc1ccc(C=NNC(=O)c2ccccc2O)cc1Cn1cc([N+](=O)[O-])cn1	.	.	.	.	-	.
CCc1ccc(N2CC(C(=O)NN=Cc3ccccc3OC)CC2=O)cc1 (configuration not stated)	.	.	.	.	-	.
CC(=O)O[C@H]1C(=O)[C@@]2(C)[C@H]([C@H](OC(=O)c3ccccc3)[C@]3(O)C[C@H](OC(=O)[C@H](O)C(NC(=O)c4ccccc4)c4ccccc4)C(C)=C1C3(C)C)[C@]1(OC(C)=O)CO[C@@H]1C[C@@H]2O (some centres not stated)	-	-	-	-	-	-
COCCCNC(=O)C(=O)NN=Cc1ccc(OCC(=O)Nc2cccc(Cl)c2C)c(OC)c1	.	.	.	.	-	.
COc1ccc(-c2oc3ncnc(NCCCN4CCOCC4)c3c2-c2ccc(OC)cc2)cc1	-	-	-	-	-	-
CCn1c(SCC(=O)NN=C(C)c2ccncc2)nnc1-c1ccc(C)cc1	.	.	.	.	-	.
CCn1c(SCC(=O)NNC(=S)Nc2ccc(C)cc2)nnc1-c1ccc(Cl)cc1	-	-	-	-	-	35
O=C(NN=Cc1cccc([N+](=O)[O-])c1)c1cc(-c2ccc3c(c2)OCO3)n[nH]1	.	.	.	.	-	.
CCCCCCc1cc2cc(-c3nnc(-c4ccccc4O)o3)c(=O)oc2cc1O	-	-	-	-	-	-
CCCCCCc1cc2cc(-c3nnc(-c4cc(OC)c(OC)c(OC)c4)o3)c(=O)oc2cc1O	-	-	62.9	-	-	-
CCC(=O)Nc1cc2[nH]c(=O)cc(C)c2cc1C	-	-	-	-	-	-
C[n+]1cc(C(=O)N2CCCCC2)ccc1/C=C/c1c[nH]c2ccccc12	-	-	-	-	24	-
Clc1ccccc1NN=Cc1ccc2c(c1)OCO2	.	.	.	.	-	.
CC[n+]1c(/C=C/N(C)c2ccccc2)oc2ccc(F)cc21	-	-	-	-	24	-
CC(=NNC(=O)CNc1cccc(Cl)c1C)C1CC1	.	.	.	.	-	.
O=C1C(NS(=O)(=O)c2cccs2)=C(N2CCOCC2)C(=O)c2ccccc21	-	-	-	-	-	-
COc1nc(Nc2cccc(C(F)(F)F)c2)nc(OC)n1	-	-	-	-	-	-
C(=C\CSc1nnnn1-c1ccccc1)/CSc1nnnn1-c1ccccc1	-	-	-	-	-	-
CC(C)(C)NC(=O)NC(=O)COC(=O)COc1ccc2c(c1)CCC2	-	-	-	-	20.2	-
COC(=O)C1C(O)=C(C=Nc2ccccc2)C(=O)CC1(C)C (configuration not stated)	-	-	-	-	-	-
CC1(C)C(/C=C/C=C/C=C/C=C2\N(CCCCS(=O)(=O)O)c3ccc4ccccc4c3C2(C)C)=[N+](CCCCS(=O)(=O)[O-])c2ccc3ccccc3c21	-	-	-	-	-	41
SMILES	CTSL1 counter	PAD4 inh	Apaf1 inhib	PP5 primary	UCH37 inh	GSTO1 counter
CCC(c1nnnn1C(C)(C)C)N(Cc1cccs1)Cc1cc2cc(C)c(C)cc2n2nnnc12 (configuration not stated)	19.1	-	-	-	-	-
CCc1ccc2c(c1)C(=O)c1ccccc1C2=O	-	-	-	-	-	-
O=C(Nc1ccc2nc(-c3ccco3)c(-c3ccco3)nc2c1)N1CCCCCC1	-	-	57.3	-	-	59.5
CCOc1ccc(Nc2nc(N)nc(CCl)n2)cc1	-	-	-	-	-	81.8
CCC(=O)c1ccc(OCC(=O)Nc2nc(-c3cccnc3)cs2)cc1	-	-	-	-	-	-
CC[n+]1ccc(/C=C/c2ccc(N(C)C)cc2)c2ccccc21	.	.	.	.	-	.
COc1ccccc1/C=N/NC(=O)c1ccc(CN2C(=O)c3cccc4cccc2c34)cc1	17.9	-	-	-	.	-
CCN(CCO)c1nc(SC)nc2c1sc1nc(-c3ccco3)c3c(c12)CCC3	18	-	-	-	.	-
Cn1c(=O)c2c(nc(NN=Cc3cccs3)n2Cc2ccc(Br)cc2)n(C)c1=O	.	.	.	.	-	.
COc1ccc(C=NNc2nc(N3CCCC3)nc(N3CCCC3)n2)cc1	.	.	.	.	-	.
CCCCn1c(SCC(N)=O)nc2c(sc3ccccc32)c1=O	-	-	-	-	-	50
CC(=O)Nc1ccc(NC(=O)CC2SC(=O)N(CC(=O)c3ccccc3)C2=O)cc1 (configuration not stated)	96	-	-	-	-	-
Cc1cc(C#N)c2ccccc2n1	-	-	-	-	-	-
COc1ccc(CCn2c(NN=C(C)C)nc3c2c(=O)[nH]c(=O)n3C)cc1	-	-	-	-	.	46
Cc1nn(-c2ccccc2)c2c1C1(C(=O)N(C)c3ccccc31)C(C#N)=C(N)O2 (configuration not stated)	-	-	-	-	-	37
CCN1CC=C2C(C#N)=C(N)C(C#N)(C#N)C(c3cc(Cl)ccc3Cl)C2C1 (configuration not stated)	-	22	.	-	-	-
O=C(NN=Cc1cccc(Cl)c1)c1ccc(Cn2cccn2)o1	.	.	.	.	-	.
Cc1cc(C(=O)OCC(=O)NC2CCS(=O)(=O)C2)c2ccccc2n1 (configuration not stated)	-	-	-	-	-	-
Cc1cc2c(C)cc(=O)[nH]c2cc1NC(=O)CCl	-	-	-	-	.	70.8
O=C(CCS(=O)(=O)c1ccccc1)N(CCCN1CCOCC1)c1nc2ccccc2s1	46.6	-	-	-	-	-
O=C(OCc1ccccc1)Oc1cncc(C(=O)O)c1	-	-	-	-	-	35.2
O=C(O)CC1SC(=NN=C2C(=O)Nc3ccccc32)N(c2ccc(O)cc2)C1=O (configuration not stated)	.	.	.	.	-	.
S=c1[nH]nc(-c2cc(-c3ccccc3)n[nH]2)n1N=Cc1ccc(Br)s1	.	.	.	.	-	.
Cc1cccc(C)c1NC(=O)CN(C)CC(=O)Nc1ccccc1Oc1ccccc1	-	-	-	-	28.4	-
Cc1ccsc1C=C1C(=O)c2ccccc2C1=O	-	-	-	-	-	37
O=C(CC1=NNC(=O)C1)NN=Cc1ccccc1[N+](=O)[O-]	.	.	.	.	-	.
Cc1cccc2cc(C(c3nnnn3Cc3ccc4c(c3)OCO4)N3CCCC3)c(=O)[nH]c12 (configuration not stated)	-	-	-	-	-	-

Assay outcomes as filed in PubChem BioAssay.
